The record followed here is ChEMBL document CHEMBL1649111, “Restoration of susceptibility of intracellular methicillin-resistant Staphylococcus aureus to beta-lactams: comparison of strains, cells, and antibiotics” (Antimicrob Agents Chemother, 2008).

Converted amounts (≈) assume the structure as drawn.

For assay [1], the system named is Staphylococcus aureus. The experiment in a line: Antimicrobial activity against intracellular hospital acquired methicillin-resistant Staphylococcus aureus ATCC 33591 infected in human keratinocytes assessed as increase in bacterial count from original inoculum at low compound concentration after 24 hrs at pH 7.4. The assay is classed as functional. A digest of the protocol:
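Primary human skin keratinocytes or Calu-3 bronchial epithelial cells, given an inoculum of 5 × 10⁷ to 1 × 10⁸ bacteria/ml and 2 h for internalization. Post-phagocytosis load 1.5 × 10⁶ to 3.0 × 10⁶ CFU per mg cell protein. Cloxacillin dose range in mg/liter for 24 h, n = 3. Hill-derived Emin, Emax and EC50; static concentration interpolated.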

Assay [2] concerns Staphylococcus aureus. The experiment in a line: Bacteriostatic activity against intracellular beta-lactamase negative methicillin-susceptible Staphylococcus aureus ATCC 25923 infected in human keratinocytes assessed as decrease in bacterial growth after 24 hrs at pH 7.4. The class given is functional. In a few lines: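 Primary human skin keratinocytes or Calu-3 bronchial epithelial cells infected with MSSA ATCC 25923 at 5 × 10⁷ to 1 × 10⁸ bacteria/ml, 2 h internalization. Postphagocytosis inoculum 1.5 × 10⁶ to 3.0 × 10⁶ CFU/mg protein. Cloxacillin concentration range for 24 h; CFU/mg protein change vs. inoculum (n = 3). Hill fit gives Emin/Emax; static concentration by graphical interpolation.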

The test system of assay [3] is Staphylococcus aureus. The experiment in a line: Antimicrobial activity against beta-lactamase negative methicillin-susceptible Staphylococcus aureus ATCC 25923 infected in human THP-1 cells assessed as decrease in bacterial count from original inoculum at high compound concentration after 24 hrs at pH 7.4. The class given is functional.
In assay [4] the test system is Staphylococcus aureus. The experiment in a line: Antimicrobial activity against hospital acquired methicillin-resistant Staphylococcus aureus ATCC 33591 infected in human THP-1 cells assessed as decrease in bacterial growth after 24 hrs at pH 7.4. The class given is functional, organism-based. The settings on record: ATCC 33591, THP-1, 24 h.
The subject of assay [5] is Staphylococcus aureus. The experiment in a line: Antimicrobial activity against beta-lactamase negative methicillin-susceptible Staphylococcus aureus ATCC 25923 by broth microdilution method at pH 7.4. The class given is functional.
Assay [6] deals with Staphylococcus aureus. Put plainly: Antimicrobial activity against hospital acquired methicillin-resistant Staphylococcus aureus ATCC 33591 by broth microdilution method at pH 7.4. The assay is classed as functional. In a few lines:
(§1)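 Minimal inhibitory concentration by broth microdilution at pH 7.4, read in mg/liter. The MRSA genotype was confirmed by mecA PCR, and the SCCmec subgroup was assigned by multiplex PCR.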

Assay [7] relates to Staphylococcus aureus. Put plainly: Antimicrobial activity against hospital acquired methicillin-resistant Staphylococcus aureus N4120032 obtained from wound infection of patient by broth microdilution method at pH 7.4. The class given is functional. In a few lines: as §1
Assay [8] relates to Staphylococcus aureus. The experiment in a line: Antimicrobial activity against Panton-valentine leukocidin positive community acquired methicillin-resistant Staphylococcus aureus NRS192 obtained from patient with pneumonia and septic arthritis by broth microdilution method at pH 7.4. The class given is functional. In a few lines: as §1
The test system of assay [9] is Staphylococcus aureus. Put plainly: Antimicrobial activity against hospital acquired methicillin-resistant and vancomycin-intermediate Staphylococcus aureus NRS18 obtained from patient with wound, skin and soft tissue infection by broth microdilution method at pH 7.4. The assay is classed as functional. A digest of the protocol: as §1
Assay [10] relates to Staphylococcus aureus. The experiment in a line: Antimicrobial activity against constitutive beta-lactamase negative methicillin-resistant Staphylococcus aureus COL NRS100 by broth microdilution method at pH 5.5. The assay is classed as functional.
The subject of assay [11] is Staphylococcus aureus. Put plainly: Antimicrobial activity against hospital acquired methicillin-resistant Staphylococcus aureus HMC546 by broth microdilution method at pH 5.5. The class given is functional.
For assay [12], the system named is Staphylococcus aureus. Put plainly: Antimicrobial activity against Panton-valentine leukocidin positive community acquired methicillin-resistant Staphylococcus aureus NRS192 obtained from patient with pneumonia and septic arthritis by broth microdilution method at pH 5.5. The class given is functional.
The test system of assay [13] is Staphylococcus aureus. Put plainly: Antimicrobial activity against animal acquired methicillin-resistant Staphylococcus aureus N7112046 by broth microdilution method at pH 5.5. The class given is functional.
The subject of assay [14] is Staphylococcus aureus. Put plainly: Antimicrobial activity against Panton-valentine leukocidin positive community acquired methicillin-resistant Staphylococcus aureus N4042228 infected in human THP-1 cells assessed as increase in bacterial count from original inoculum at low compound concentration after 24 hrs at pH 5.5. The assay is classed as functional. A digest of the protocol: (§2)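 Bacteria phagocytosed by unactivated human THP-1 macrophages, then incubated 24 h with extracellular antibiotic at about 0.01× to 100× the pH 5.5 broth MIC. CFU per mg cell protein counted against the original inoculum, n = 3. A Hill-equation fit (slope factor 1) gave Emin and Emax, extrapolated to infinitely low and high concentration, and EC50. Static concentration was graphically interpolated.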

In assay [15] the test system is Staphylococcus aureus. Put plainly: Antimicrobial activity against animal acquired methicillin-resistant Staphylococcus aureus N7112046 infected in human THP-1 cells assessed as increase in bacterial count from original inoculum at low compound concentration after 24 hrs at pH 5.5. The class given is functional. In a few lines: as §2
Assay [16] relates to Staphylococcus aureus. The experiment in a line: Antimicrobial activity against beta-lactamase negative methicillin-susceptible Staphylococcus aureus ATCC 25923 infected in human THP-1 cells assessed as decrease in bacterial count from original inoculum at high compound concentration after 24 hrs at pH 5.5. The class given is functional. A digest of the protocol:
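MSSA ATCC 25923 phagocytized by unactivated THP-1 macrophages; extracellular antibiotic from about 0.01× to 100× the broth MIC at pH 5.5, with gentamicin 0.5 mg/liter to block extracellular growth. CFU per mg cell protein counted at 24 h vs. original inoculum (n = 3). A Hill equation (slope factor 1) gives Emin/Emax, extrapolated to infinitely low/high concentration. Static concentration is read by graphical interpolation.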

For assay [17], the system named is Staphylococcus aureus. Put plainly: Antimicrobial activity against hospital acquired methicillin-resistant Staphylococcus aureus ATCC 33591 infected in human THP-1 cells assessed as decrease in bacterial count from original inoculum at high compound concentration after 24 hrs at pH 5.5. The assay is classed as functional. A digest of the protocol: as §2
Assay [18] deals with Staphylococcus aureus. Put plainly: Antimicrobial activity against constitutive beta-lactamase negative methicillin-resistant Staphylococcus aureus COL NRS100 infected in human THP-1 cells assessed as decrease in bacterial count from original inoculum at high compound concentration after 24 hrs at pH 5.5. The assay is classed as functional. A digest of the protocol: as §2

Assay [19] concerns Staphylococcus aureus. The experiment in a line: Antimicrobial activity against hospital acquired methicillin-resistant and vancomycin-intermediate Staphylococcus aureus NRS126 obtained from bloodstream infection of patient infected in human THP-1 cells assessed as decrease in bacterial count from original inoculum at high compound concentration after 24 hrs at pH 5.5. The class given is functional. A digest of the protocol:
as §2

In assay [20] the test system is Staphylococcus aureus. Put plainly: Antimicrobial activity against animal acquired methicillin-resistant Staphylococcus aureus N7112046 infected in human THP-1 cells assessed as decrease in bacterial count from original inoculum at high compound concentration after 24 hrs at pH 5.5. The assay is classed as functional. In a few lines: as §2
For assay [21], the system named is Staphylococcus aureus. The experiment in a line: Bacteriostatic activity against Panton-valentine leukocidin positive community acquired methicillin-resistant Staphylococcus aureus NRS192 infected in human THP-1 cells assessed as decrease in bacterial growth after 24 hrs at pH 5.5. The assay is classed as functional. In a few lines: (§3)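 Human THP-1 macrophages infected with each S. aureus strain. Cloxacillin added extracellularly at about 0.01× to 100× the broth MIC measured at pH 5.5, with gentamicin 0.5 mg/liter to stop extracellular growth. Incubated 24 h. CFU counted per mg cell protein as change from the post-phagocytosis inoculum, n = 3. Emin, Emax and EC50 from a Hill fit; static concentration by graphical interpolation.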

Assay [22] concerns Staphylococcus aureus. Put plainly: Bacteriostatic activity against hospital acquired methicillin-resistant and vancomycin-intermediate Staphylococcus aureus NRS18 infected in human THP-1 cells assessed as decrease in bacterial growth after 24 hrs at pH 5.5. The class given is functional. A digest of the protocol: as §3
Assay [23] relates to Staphylococcus aureus. Put plainly: Bacteriostatic activity against hospital acquired methicillin-resistant and vancomycin-intermediate Staphylococcus aureus VRS2 infected in human THP-1 cells assessed as decrease in bacterial growth after 24 hrs at pH 5.5. The assay is classed as functional. A digest of the protocol:
as §3

The test system of assay [24] is Staphylococcus aureus. The experiment in a line: Antimicrobial activity against intracellular beta-lactamase negative methicillin-susceptible Staphylococcus aureus ATCC 25923 infected in activated human THP-1 cells assessed as decrease in bacterial count from original inoculum at high compound concentration after 24 hrs at pH 7.4. The assay is classed as functional.

In the case of `Cc1onc(-c2ccccc2Cl)c1C(=O)N[C@@H]1C(=O)N2[C@@H]1SC(C)(C)[C@@H]2C(=O)O` [CLOXACILLIN], the log10cfu in the assay with Staphylococcus aureus [1] stood at 2.06; in the assay with Staphylococcus aureus [3], 0.77; in the assay with Staphylococcus aureus [14] it was 2.68; in the assay with Staphylococcus aureus [15], 1.84; in the assay with Staphylococcus aureus [16], 0.77; in the assay on Staphylococcus aureus [17], 0.55. Further, the log10cfu in the assay with Staphylococcus aureus [18] worked out at 0.78; with Staphylococcus aureus [19], 0.69; in the assay with Staphylococcus aureus [20], 0.72; in the assay with Staphylococcus aureus [24], 0.9. Besides, the Activity with Staphylococcus aureus [2] came to 1.1 mg/L; with Staphylococcus aureus [21] it was 16.6 ×MIC; with Staphylococcus aureus [22], 14.1 ×MIC; with Staphylococcus aureus [23] it was 8.12 mg/L. Also, in the assay on Staphylococcus aureus [4], the EC50 was 0.26 µg/mL (≈ 0.596 µM). Further, the MIC with Staphylococcus aureus [5] stood at 0.125 µg/mL (≈ 0.287 µM); with Staphylococcus aureus [6], 16 µg/mL (≈ 36.7 µM); in the assay with Staphylococcus aureus [7], 1 µg/mL (≈ 2.29 µM); in the assay with Staphylococcus aureus [8], 1 µg/mL (≈ 2.29 µM); with Staphylococcus aureus [9] it was 8 µg/mL (≈ 18.4 µM); with Staphylococcus aureus [10], 0.25 µg/mL (≈ 0.574 µM). Further, the figures for the minimum inhibitory concentration (MIC) against Staphylococcus aureus [11], in the assay on Staphylococcus aureus [12] and against Staphylococcus aureus [13] were 0.25 µg/mL (≈ 0.574 µM), 0.06 µg/mL (≈ 0.138 µM) and 0.125 µg/mL (≈ 0.287 µM), respectively.
